procasp7 counter: counter-screen: procaspase-7 (human) activation; recombinant procaspase-7, Ac-DEVD-pNA absorbance 405 nm; D23A/D198A/D206A triple mutant, cannot self-cleave; scale: DMSO 0, 5 µM enzyme 100; activation, % at 8.5 µM; 330,000 tested, 0.093% active; AID 463210;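 active = percent activation above the screen-wide mean plus 3 SD, cut at about 25% in these data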
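Replicates: singlicate. Assay system: Procaspase-7 triple mutant (PC-7 D3A). Signal: 405 nm absorbance of p-nitroaniline. Times: 1 h preincubation, 2 h reaction. Buffer or medium: Zinc-free HEPES pH 7.4 with 300 mM NaCl, 0.01% Triton X-100. Also added: DEVD-pNA substrate. Benchmarks: DMSO wells as 0%, DMSO with 5 µM added PC-7 as 100%.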
LANA-H2B inh: blocks KSHV LANA binding to histone H2A/H2B. Q9QR71. inhibition, % (no concentration beside the values). cell-free LANA-H2A/H2B peptide, fluorescence polarization. 320,000 tested, 0.6% active; in the data active = inhibition mostly above about 10%, no sharp cut-off; inactive = mostly below about 6.7%
ASAP1 inh: ASAP1 ArfGAP inhibition; 360,000 tested, 0.19% active; inhibition, % at 16.5 µM; Q9ULH1; ASAP1-stimulated ARF1 GTP hydrolysis, GDP FP detection; in the data active = inhibition above about 25%
Target sequence (Q9ULH1 325-724 limits assumed): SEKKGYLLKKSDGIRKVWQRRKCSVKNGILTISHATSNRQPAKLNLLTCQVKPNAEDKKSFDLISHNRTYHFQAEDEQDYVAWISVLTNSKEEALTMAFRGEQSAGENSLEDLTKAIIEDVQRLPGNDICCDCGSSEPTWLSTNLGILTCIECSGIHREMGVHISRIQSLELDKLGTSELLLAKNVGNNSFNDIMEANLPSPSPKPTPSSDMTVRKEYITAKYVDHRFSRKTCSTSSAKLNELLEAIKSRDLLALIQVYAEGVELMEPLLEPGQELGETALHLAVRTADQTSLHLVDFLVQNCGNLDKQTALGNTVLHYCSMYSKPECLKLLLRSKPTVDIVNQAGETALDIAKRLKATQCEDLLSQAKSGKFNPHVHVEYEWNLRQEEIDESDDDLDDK
proCasp3 act: activates human procaspase-3; recombinant procaspase-3 D3A, Ac-DEVD-pNA absorbance 405 nm; activation, % at 8.5 µM; 330,000 tested, 0.11% active; AID 463141;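 active = activation above the mean of all tested compounds plus 3 SD, cut at about 21% in these data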
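Assay system: Autoprocessing-dead procaspase-3 D3A mutant enzyme; also added: Ac-DEVD-pNA; doses: one concentration, 8.5 µM nominal, 0.8% DMSO; times: 1 h compound preincubation, 2 h substrate hydrolysis at 25 °C; technique: 405 nm absorbance of p-nitroaniline, reads at 0 and 120 min; measure: % activation between DMSO and enzyme-spiked controls; repeats: single replicate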
Yeast superoxide: yeast age-related superoxide inhibition as caloric restriction mimetic; S. cerevisiae aged cells, superoxide DHE fluorescence; hits give low values; AID 2690; superoxide response (% of plate mean), % at 10 µM; 330,000 tested, 0.18% active;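 active = superoxide response under a set limit, about three screen SD below normal, cut at about 65% in these data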;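 note: yeast aged for seven days with compound at 30 °C before DHE staining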
ARFGAP1 inh: rat ARFGAP1 inhibition. 360,000 tested, 0.26% active. Arfgap1-stimulated ARF1 GTP hydrolysis, GDP FP detection. inhibition, % at 16.5 µM. Q62848;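 active = inhibition above a per-plate limit, mean inhibition of low control wells plus 3 SD, cut at about 25% in these data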
Target sequence (Q62848 1-136 limits assumed): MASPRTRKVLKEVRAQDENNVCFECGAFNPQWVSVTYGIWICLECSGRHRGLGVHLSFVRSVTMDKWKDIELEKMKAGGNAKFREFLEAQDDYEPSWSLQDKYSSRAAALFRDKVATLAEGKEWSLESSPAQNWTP
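Material – truncated rat Arfgap1 GAP domain · Buffer or medium – HEPES-based buffer, pH 7.5 · Reagent – human ARF1(Δ1-17)-GTP substrate · Dosing – 16.5 µM single point, 1.26% DMSO · Schedule – GTP hydrolysis reaction 2 h at 25 °C · Technique – GDP detection by fluorescence polarization · Benchmarks – No-Arfgap1 wells (100%) versus DMSO full-reaction wells (0%) · Repeats – single replicate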
PC3 dual counter: activates human procaspase-3, dual activator counter-screen; shares compounds with procasp7 counter; recombinant PC-3 D3A, Ac-DEVD-pNA absorbance 405 nm; aspartates 9, 28, 175 changed to alanine; 100% = enzyme control; activation, % at 8.5 µM; 290 tested, under 10 active; AID 493114;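 active = mean percent activation across triplicates above a set limit taken from the earlier primary procaspase-3 screen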
PC7 dual conf: confirmation of dual procaspase activators: human procaspase-7 activation. shares compounds with procasp7 counter. recombinant procaspase-7, Ac-DEVD-pNA absorbance 405 nm; D23A/D198A/D206A mutant that cannot self-cleave. activation, % at 8.5 µM. 290 tested, under 10 active. AID 493115;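 active = mean activation above a set limit carried over from the earlier primary screen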
Large screens that a line does not name were inactive (follow-up assays come after a bar, where shown). Only some compounds are listed: those with a hit (about 1.2% of all), similar ones and a draw of the others.

COc1cccc(CNCc2cc(OC)cc(OC)c2)c1	none
C[C@@H]1CN([C@H](C)CO)C(=O)CCCn2nncc2CO[C@@H]1CN(C)C(=O)c1ccncc1	none (no result: procasp7 counter, LANA-H2B inh, proCasp3 act, Yeast superoxide)
C=CC[C@]12C[C@@]3(O[C@H](c4ccc(C(F)(F)F)cc4)N=C3C[C@H](c3ccc(OC)cc3)[C@H]1C)N(Cc1ccncc1)C2=O	none (no result: procasp7 counter, LANA-H2B inh, proCasp3 act, Yeast superoxide)
CCOP(=O)(OCC)c1nc(-c2cccc3ccccc23)oc1NCCc1ccc(OC)cc1	procasp7 counter 30, proCasp3 act 22 | PC3 dual counter inactive | PC7 dual conf inactive
O=C(NCCN1CCCC1)C1CCC(=O)N(CCCN2CCOCC2)C1 (stereo not drawn)	procasp7 counter 45 | PC3 dual counter inactive | PC7 dual conf inactive
Cc1cc(-c2nc3cccnc3s2)ccc1NS(=O)(=O)c1cccs1	procasp7 counter 26 | PC3 dual counter inactive | PC7 dual conf inactive
CCOC(=O)c1ccc2nc(NC(=O)c3ccco3)sc2c1	procasp7 counter 30, proCasp3 act 24 | PC3 dual counter inactive | PC7 dual conf inactive
CN(C(=O)c1cccc(C#N)c1)c1nnc(-c2cnccn2)s1	none
O=C(Nc1sc2c(c1C(=O)NCC1CCCO1)CCCC2)c1cccs1 (stereo not drawn)	procasp7 counter 37 | PC3 dual counter inactive | PC7 dual conf inactive
CCC(C)Sc1cc(-c2nc3ccc(C)cn3c2NCc2ccccc2)ccc1OC (stereo not drawn)	procasp7 counter 28, proCasp3 act 22 | PC3 dual counter inactive | PC7 dual conf inactive
NC(=O)c1nsc(C(=O)N(c2ccccc2F)C(C(=O)NCc2ccc(F)cc2)c2ccc(O)cc2)c1N (stereo not drawn)	procasp7 counter 28 | PC3 dual counter inactive | PC7 dual conf inactive
Cn1cc(CCOCc2ccccn2)c2ccccc21	none (no result: procasp7 counter, LANA-H2B inh, proCasp3 act, Yeast superoxide)
Cc1ccccc1NC(=O)c1cnn(-c2ccccc2)c1C	procasp7 counter 34 | PC3 dual counter inactive | PC7 dual conf inactive
Cc1ccc2nc(-c3ccc(NS(=O)(=O)c4ccccc4)cc3)sc2c1	procasp7 counter 52, proCasp3 act 23 | PC3 dual counter inactive | PC7 dual conf inactive
CCCOc1ccc(N2C(=O)CC(SC(=NCC)NCC)C2=O)cc1 (stereo not drawn)	none
CCN(Cc1ccccc1)c1ccc(/C=N/NC(=S)NC(C)C)cc1	procasp7 counter 30, proCasp3 act 23 | PC3 dual counter inactive | PC7 dual conf inactive
CC(=O)NC1CCCCN(C)C1=O (stereo not drawn)	none (no result: procasp7 counter, LANA-H2B inh, proCasp3 act, Yeast superoxide)
CC(=O)C1=C(C)N(Cc2ccc(Br)cc2)C(=S)NC1c1ccc(F)cc1 (stereo not drawn)	none (no result: procasp7 counter, LANA-H2B inh, proCasp3 act, Yeast superoxide)
O=c1[nH]c(-c2ccccc2)nc2sc(-c3ccccc3)cc12	procasp7 counter 26, proCasp3 act 29 | PC3 dual counter inactive | PC7 dual conf inactive
O=C(NCCNc1ccc([N+](=O)[O-])cc1)c1cccs1	none
O=C(CCn1c(=S)oc2ccccc21)NC1CCCCC1	none
CCN(CC(=O)Nc1c(F)cccc1F)C(=O)CCc1nc2ccccc2c(=O)[nH]1	none
CN(c1ccccc1)S(=O)(=O)c1cccc(NC(=O)CCNC(=O)c2ccccc2)c1	none
COC(=O)C1=C(C)N(Cc2ccc(C(F)(F)F)cc2)C(=NCc2ccc(C(F)(F)F)cc2)NC1c1ccccc1C(F)(F)F (stereo not drawn)	none (no result: procasp7 counter, LANA-H2B inh, proCasp3 act, Yeast superoxide)
Cc1cc(NS(=O)(=O)c2ccc(NC(=O)/C=C/c3ccc(Br)cc3)cc2)no1	none
COc1ccc(-c2cc3nc(-c4ccccc4)cc(N4CCC5(CC4)OCCO5)n3n2)cc1	procasp7 counter 36, proCasp3 act 23 | PC3 dual counter inactive | PC7 dual conf inactive
COc1ccc(OC(=O)N2CCOCC2)cc1	none
O=c1cc(-c2ccc(O)cc2)oc2ccc3ccccc3c12	procasp7 counter 29, proCasp3 act 22 | PC3 dual counter inactive | PC7 dual conf inactive
COc1ccc(C(C(=O)NCc2ccccc2)N(C(=O)c2snc(C(N)=O)c2N)c2ccccc2OC)cc1 (stereo not drawn)	procasp7 counter 29 | PC3 dual counter inactive | PC7 dual conf inactive
COc1ccc(C(=O)N/N=C/c2ccc3cccc(OCc4ccccc4)c3n2)cc1	procasp7 counter 30 | PC3 dual counter inactive | PC7 dual conf inactive
COc1ccccc1OCCn1cc(/C=C(\C#N)C(=O)NCc2ccco2)c2ccccc21	procasp7 counter 50 | PC3 dual counter inactive | PC7 dual conf inactive
CCN(Cc1ccccc1)c1ccc(/C=N/N=C(N)N)cc1	none
COC(=O)C1=C(C)N(Cc2cccc(C(F)(F)F)c2)C(=NCC2CC2)NC1c1ccc(F)cc1 (stereo not drawn)	none (no result: procasp7 counter, LANA-H2B inh, proCasp3 act, Yeast superoxide)
CCOC(=O)/C(C#N)=C/Nc1cc(OC)ccc1OC	procasp7 counter 87, proCasp3 act 95 | PC3 dual counter inactive | PC7 dual conf inactive
COc1cc(Cn2c(N)c(C#N)c3nc4ccccc4nc32)cc(OC)c1	procasp7 counter 85, proCasp3 act 91 | PC3 dual counter inactive | PC7 dual conf inactive
Nc1nc2c(ncn2[C@@H]2O[C@H](C(=O)N[C@@H](Cc3ccccc3)C(=O)NCC3CCCCC3)[C@@H](O)[C@H]2O)c(=O)[nH]1	none (no result: procasp7 counter, LANA-H2B inh, proCasp3 act, Yeast superoxide)
COc1ccccc1CN1C[C@@H]2C[C@@H](c3cccc(C)c3)N3CCC[C@@]23C1=O	none
C=CCOc1ccc(C2C(C#N)=C(N)N(Nc3ccccc3)C3=C2C(=O)CC(C)(C)C3)cc1OC (stereo not drawn)	procasp7 counter 35 | PC3 dual counter inactive | PC7 dual conf inactive
CCn1c(=NC(=O)C2COc3ccccc3O2)sc2c(OC)ccc(OC)c21 (stereo not drawn)	procasp7 counter 36 | PC3 dual counter inactive | PC7 dual conf inactive
COc1ccc(NC(=O)c2cc3c([nH]c4ccccc43)c(C)n2)cc1	none
COc1cccc(-c2cc3nc(-c4ccccc4)cc(N4CCCC(O)C4)n3n2)c1 (stereo not drawn)	procasp7 counter 50, proCasp3 act 36 | PC3 dual counter inactive | PC7 dual conf inactive
O=c1c2ccccc2nc(-c2ccc([N+](=O)[O-])cc2)n1O	none
CC(C)C[C@@H]1COc2cccc(N3CCCC3)c2S(=O)(=O)N1	none (no result: procasp7 counter, LANA-H2B inh, proCasp3 act, Yeast superoxide)
Cc1cc(NC(=O)CCCC(=O)N(CC(=O)NC2CCCCC2)c2ccccc2)no1	none

Screens from PubChem BioAssay.
